Measured values pooled from the literature.
Lines come from different studies, so protocols differ.

Structure (SMILES)	tested on	assay	system	conditions	measurement	value
COC(=O)C1=C(C)NC(C)=C(C(=O)OCCN(C)Cc2ccccc2)C1c1cccc([N+](=O)[O-])c1 (stereo not shown)	Vesicular stomatitis virus	viral entry, inhibitor	Vero C1008	pseudovirus	IC50	25 to 70 µM
COc1ccc(OC)c(C=CC(=O)NC2CCC(CN3CCC(c4c[nH]c5ccccc45)CC3)CC2)c1 (stereo not shown)	HEK293	cell growth or viability			IC50	> 10 µM
N.N.[Cl][Pt][Cl]	SK-MEL-28	cell growth or viability, resazurin		dark	EC50	3.12 µM
CCCCCCCc1cc(=O)c2ccccc2[nH]1	HEK293	cell growth or viability			IC50	> 10 µM
Cc1ccc2c(CNCC3(N4CCCC4)COC3)c[nH]c2c1	GBM6	cell growth or viability		30 µM, 48 h	viability	60.6%
C#C[C@]1(O)CC[C@H]2[C@@H]3CCc4cc(O)ccc4[C@H]3CC[C@@]21C	Vesicular stomatitis virus	viral entry, inhibitor	Vero C1008	pseudovirus	IC50	25 to 70 µM
Cc1nc(C)c(-c2ccc(Oc3ccc(OC(F)(F)F)cc3)cc2)c(OC(=O)N(CCNC(C)C)C(C)C)c1Br	HEK293	cell growth or viability			IC50	> 10 µM
CO[C@H]1/C=C/O[C@@]2(C)Oc3c(C)c(O)c4c(O)c(c(/C=N/N5CCN(C)CC5)c(O)c4c3C2=O)NC(=O)/C(C)=C\C=C\[C@H](C)[C@H](O)[C@@H](C)[C@@H](O)[C@@H](C)[C@H](OC(C)=O)[C@@H]1C	Mycobacterium avium	microbial growth		6 days	MIC	< 0.78 µM
Cc1cccc2c(CNCC3(N4CCCC4)COC3)c[nH]c12	T98G	cell growth or viability		30 µM, 48 h	viability	34.1%
O=C(NC1CCC(CN2CCC(c3c[nH]c4ccccc34)CC2)CC1)c1[nH]c(=O)[nH]c(=O)c1F (stereo not shown)	HEK293	cell growth or viability			IC50	> 10 µM
O=c1c2ccccc2[se]n1-c1ccccc1	HEK293	cell growth or viability, MTT		125 µM, 72 h	inhibition	43%
NNC(=O)c1ccncc1	Mycolicibacterium phlei	microbial growth			MIC	> 8 µg/mL
[H]/N=C(/N)N[C@H]1[C@H](O)[C@@H](O)[C@H](O[C@@H]2O[C@@H](C)[C@](O)(C=O)[C@H]2O[C@@H]2O[C@@H](CO)[C@H](O)[C@@H](O)[C@@H]2NC)[C@@H](N/C(N)=N\[H])[C@@H]1O	Mycobacterium avium	microbial growth	ATCC25291		MIC	12.5 µg/mL
